# Experimental data taken from PubChem BioAssay AID623886 (Johns Hopkins Ion Channel Center, 2012).
# Values without a mark were called inactive.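 The calls were made as follows: active = peak inhibition of the KCNQ2 potassium channel above 30% at some tested dose, plus a fitted dose response curve; inactive = no inhibition at any dose, or no curve.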
# Target: Potassium voltage-gated channel subfamily KQT member 2 (Rattus norvegicus) (UniProt O88943)
# Assay: block of rat KCNQ2 potassium channel – cell-based, FluxOR thallium flux, concentration-response, selectivity assay for KCNK9 inhibitor project, SAR follow-up (AID 623886)
# Details: KCNQ2 cell line, FluxOR thallium flux fluorescence; series mostly up to 30 µM; thallium flux ratio, lower = inhibition: at the top concentration
# How it was run: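 Test system: KCNQ2-expressing CHO cells; Timing: FluxOR dye loading 90 min, compound pre-exposure 20 min, both room temperature; Repeats: duplicate or more; Measure: fluorescence range-to-baseline ratio; Controls: XE-991 full block; Also added: K2SO4/Tl2SO4 stimulus (5x stock 25 mM, 7 mM); Signal: kinetic FluxOR fluorescence, 10 s baseline, 110 s post-stimulus.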
# Potassium voltage-gated channel subfamily KQT member 2 (Rattus norvegicus), sequence (O88943 whole entry, looked up): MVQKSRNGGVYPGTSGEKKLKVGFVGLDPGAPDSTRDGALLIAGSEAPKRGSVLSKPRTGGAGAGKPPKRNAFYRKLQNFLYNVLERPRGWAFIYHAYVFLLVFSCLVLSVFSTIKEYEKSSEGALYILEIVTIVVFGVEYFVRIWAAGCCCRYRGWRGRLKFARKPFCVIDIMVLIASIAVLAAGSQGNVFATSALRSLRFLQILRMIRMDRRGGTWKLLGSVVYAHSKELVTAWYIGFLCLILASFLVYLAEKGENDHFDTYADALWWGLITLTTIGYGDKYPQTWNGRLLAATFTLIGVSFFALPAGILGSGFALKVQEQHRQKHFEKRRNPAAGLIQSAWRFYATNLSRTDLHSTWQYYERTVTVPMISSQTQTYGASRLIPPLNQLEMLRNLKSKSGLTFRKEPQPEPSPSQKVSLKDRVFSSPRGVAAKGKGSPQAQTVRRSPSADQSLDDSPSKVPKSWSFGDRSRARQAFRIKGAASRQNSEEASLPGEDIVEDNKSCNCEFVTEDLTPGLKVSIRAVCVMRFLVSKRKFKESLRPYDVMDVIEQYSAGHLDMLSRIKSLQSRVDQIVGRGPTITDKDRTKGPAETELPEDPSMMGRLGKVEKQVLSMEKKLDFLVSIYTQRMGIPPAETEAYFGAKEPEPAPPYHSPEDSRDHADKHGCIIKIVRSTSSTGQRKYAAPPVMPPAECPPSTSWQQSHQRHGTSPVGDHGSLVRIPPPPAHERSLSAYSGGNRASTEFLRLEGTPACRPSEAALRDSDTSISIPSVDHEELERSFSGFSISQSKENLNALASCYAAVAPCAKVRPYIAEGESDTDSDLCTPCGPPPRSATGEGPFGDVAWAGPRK
row,Structure (SMILES),"thallium flux ratio, lower = inhibition"
1,Cc1cccc(C(=O)Nc2cccc(C(=O)Nc3ccccc3)c2)c1,0.18
2,Cc1cccc(C(=O)Nc2ccc(C(=O)Nc3ccccc3)cc2)c1,0.198
3,Cc1cccc(NC(=O)c2ccccc2NC(=O)c2ccccc2)c1,0.206
4,Cc1cccc(NC(=O)c2cccc(NC(=O)c3ccccc3)c2)c1,0.187
5,Cc1cccc(C(=O)Nc2ccccc2C(=O)Nc2ccccc2)c1,0.171
